# KCNQ1 pot: potentiators or activators of KCNQ1 channel, primary screen, cell-based, thallium flux, high-throughput; CHO-K1 KCNQ1, thallium flux FluxOR fluorescence; stronger effect = higher value; Potassium voltage-gated channel subfamily KQT member 1 (Homo sapiens), P51787; 310,000 compounds, 0.35% hits; B-score at 10 µM;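 active = fluorescence ratio B-score, a plate-corrected score, at least three library SD, with initial intensity B-score within 5 SD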
#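 assay system = CHO-K1 cells stably expressing KCNQ1 | medium = assay buffer, equal DMSO in all wells | timing = 37 °C overnight plating, 90-min dark dye load, 20-min compound pretreatment | measured by = kinetic FluxOR thallium fluorescence, 10-s 1-Hz baseline, 110-s post-stimulus read | measure = fluorescence change relative to baseline, converted to B score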
# KCNQ1 block: inhibitors of human KCNQ1 channel, primary screen, cell-based, thallium flux, high-throughput. CHO-K1 KCNQ1, FluxOR thallium flux fluorescence; stronger effect = higher value. B-score at 10 µM. 310,000 compounds, 1.3% hits. Potassium voltage-gated channel subfamily KQT member 1 (Homo sapiens), P51787;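 active = compounds whose thallium flux B-score, printed positive for inhibition, exceeds three library SD while starting fluorescence stays within three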;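 note: channel opened by potassium depolarization with thallium stimulus after 20 min compound exposure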
# KCNK3 block: human KCNK3 channel inhibitors, primary screen, CHO cells, FluxOR thallium flux, B-score; 340,000 compounds, 0.84% hits; B-score at 10 µM; Potassium channel subfamily K member 3 (Homo sapiens), O14649; FluxOR fluorescence; stronger effect = lower value; AID 602410, 2012;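 active = B-score under library mean minus 4 SD, starting fluorescence ratio at most library mean plus 5 SD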;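 note: more negative B-score means stronger inhibition of thallium flux through KCNK3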
# Target sequence (O14649 whole entry, looked up): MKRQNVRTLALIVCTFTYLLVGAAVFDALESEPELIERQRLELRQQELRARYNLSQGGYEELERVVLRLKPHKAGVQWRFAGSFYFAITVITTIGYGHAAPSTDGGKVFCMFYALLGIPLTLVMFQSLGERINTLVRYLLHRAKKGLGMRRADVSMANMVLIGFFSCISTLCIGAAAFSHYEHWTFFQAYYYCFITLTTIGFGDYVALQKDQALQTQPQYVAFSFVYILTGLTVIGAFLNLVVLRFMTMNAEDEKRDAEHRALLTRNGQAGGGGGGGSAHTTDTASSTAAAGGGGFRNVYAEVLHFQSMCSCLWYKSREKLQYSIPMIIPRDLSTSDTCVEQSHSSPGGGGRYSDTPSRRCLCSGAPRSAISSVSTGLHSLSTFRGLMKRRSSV
# KCNK9 block: KCNK9 potassium channel inhibitors, primary screen, HEK293 cells, thallium flux. FluxOR thallium flux fluorescence; stronger effect = lower value. B-score at 10 µM. 310,000 compounds, 1.2% hits. AID 488922, 2010;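 active = ratio B-score over 3 SD below the library mean, with starting fluorescence within 5 SD of its mean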;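 note: negative B-score means less thallium flux so channel inhibition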
# Target sequence (Q9NPC2 whole entry, looked up): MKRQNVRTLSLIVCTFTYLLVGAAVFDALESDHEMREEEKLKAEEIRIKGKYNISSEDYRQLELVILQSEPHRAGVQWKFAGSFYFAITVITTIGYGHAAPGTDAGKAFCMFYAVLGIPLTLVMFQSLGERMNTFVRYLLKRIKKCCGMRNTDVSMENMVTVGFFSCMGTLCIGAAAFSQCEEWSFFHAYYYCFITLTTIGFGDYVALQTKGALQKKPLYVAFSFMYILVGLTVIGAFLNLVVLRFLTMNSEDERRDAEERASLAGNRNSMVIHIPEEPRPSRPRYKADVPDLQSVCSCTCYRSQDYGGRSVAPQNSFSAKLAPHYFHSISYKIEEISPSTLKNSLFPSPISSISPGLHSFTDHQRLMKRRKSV
# KCC2 mod: KCC2 cotransporter modulators, thallium flux, primary screen, cell-based, HEK293 KCC2, FluoZin-2 fluorescence, MLSMR; AID 1456, 2008; 190,000 compounds, 2.2% hits; Solute carrier family 12 member 5 (Homo sapiens), Q9H2X9; B-score of Tl+ flux slope (higher = more flux/activation; lower = inhibition) at 10 µM; KCC2 cells, thallium flux FluoZin-2 fluorescence;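 active = thallium flux slope and its plate-corrected score both differing from the plate sample mean at a set confidence after two filtering rounds, in either direction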;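 note: slope of fluorescence scaled to starting intensity during 10 to 20 s after thallium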
# hERG protect: hERG rescue from dofetilide block, primary screen, cell-based, CHO-hERG, FluxOR thallium flux, dofetilide IC70 | Voltage-gated inwardly rectifying potassium channel KCNH2 (Homo sapiens), Q12809 | dofetilide IC70 present | activation (rescue from dofetilide block), less the hit threshold, % at 10 µM | 310,000 compounds, 0.51% hits;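 active = activation above the mean of controls blocked by dofetilide plus 5 SD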;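 note: thallium influx through hERG after potassium depolarization seen as dye fluorescence rise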
# KCC2 secondary: KCC2 modulators in sodium-free buffer, confirmation, cell-based, HEK293 KCC2, thallium flux, secondary assay. shares compounds with KCC2 mod. FluoZin2 fluorescence; stronger effect = higher value. normalised thallium flux (F/F0 slope) at 10 µM. 3,700 compounds, 15% hits;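 active = thallium flux slope above the same plate's solvent-only control mean plus 3 SD; inconclusive = the two replicate wells disagree; inactive = no significant difference from solvent-only control wells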
# KCC2 bumet counter: thallium flux persisting under bumetanide in KCC2 cells, confirmation, counter-screen for KCC2 modulator project, cell-based, HEK293 KCC2, FluoZin2, secondary assay 3; HEK293-KCC2 + bumetanide/ouabain; stronger effect = higher value; normalized thallium flux at 10 µM; shares compounds with KCC2 mod; 3,700 compounds, 49% hits;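 active = thallium entry rate above the same plate's blocked-transporter control wells by more than 3 SD; inconclusive = the two repeat wells disagree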;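 note: raw slope of fluorescence over initial fluorescence between 10 and 20 s after thallium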
# KCC2 secondary2: KCC2 modulators without ouabain present, confirmation, cell-based, HEK293 KCC2, thallium flux, FluoZin2, secondary assay 2; AID 1715, 2009; 3,700 compounds, 23% hits; shares compounds with KCC2 mod; thallium flux FluoZin2 fluorescence; actives lie on both sides; F/F0 rise rate, 10–20 s post-thallium; normalized thallium flux at 10 µM;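 active = thallium flux slope more than 3 SD above or below the plate's solvent-only control mean, mostly below; inconclusive = the two repeat wells disagreed; inactive = no significant shift from solvent-only controls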;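 note: raw slope with 0.1% DMSO as baseline and bumetanide as block control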
# HEK293 Tl flux: thallium flux modulation in parental HEK cells, confirmation, counter-screen for KCC2 modulator project, cell-based, counterscreen 1; shares compounds with KCC2 mod; HEK293 parental cells, thallium flux FluoZin2, ouabain; baseline-ratio fluorescence slope, 10–20 s after thallium; thallium flux rate (normalised fluorescence) at 10 µM; 3,700 compounds, 46% hits; AID 1716, 2009;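 active = thallium flux rate significantly above the same plate's solvent-only control wells, beyond their mean plus 3 SD; inconclusive = the two replicate wells gave conflicting results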
# KCC2 ouabain: KCC2 inhibitors and activators, ouabain retest, confirmation, HEK-KCC2 cells | shares compounds with KCC2 mod | HEK293-KCC2, thallium flux FluoZin2 fluorescence; bidirectional: low = inhibitor, high = activator | raw Tl+ flux slope (below DMSO = inhibition, above = activation) at 10 µM | 3,700 compounds, 48% hits | AID 1717, 2009;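 active = thallium flux slope beyond 3 SD from same-plate DMSO control mean in most replicates, usually higher, sometimes lower; inconclusive = repeat tests gave conflicting results; inactive = no significant difference from controls in most replicates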;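 note: slope of initial-normalized fluorescence between seconds 10 and 20 after thallium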
# HEK293 Tl flux2: native HEK Tl+ uptake effects, second counter-screen – HEK cells, counterscreen 2, counter-screen for KCC2 modulator project, confirmation; thallium flux slope at 10 µM; 3,700 compounds, 33% hits; HEK293 parental, thallium flux FluoZin-2 fluorescence slope; shares compounds with KCC2 mod;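 active = thallium flux slope above the same plate's solvent-control mean plus 3 SD in both duplicate wells; inconclusive = duplicate wells that disagreed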;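 note: run without ouabain in cells lacking the KCC2 cotransporter; slope of fluorescence scaled to its starting value between 10 and 20 s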
# Active calls of the source: *; i = inactive; ? = inconclusive; · = no result shown. Hits are enriched below; roughly 4.1% of the tested compounds scored in any of these assays.
SMILES,KCNQ1 pot,KCNQ1 block,KCNK3 block,KCNK9 block,KCC2 mod,hERG protect,KCC2 secondary,KCC2 bumet counter,KCC2 secondary2,HEK293 Tl flux,KCC2 ouabain,HEK293 Tl flux2
Cc1cc(NC(=O)CSc2nnc(-c3cccc(F)c3)n2N)no1,·,·,i,·,·,·,·,·,·,·,·,·
O=S(=O)(NCc1ccccc1)c1ccc(Cl)c(S(=O)(=O)NCc2ccccc2)c1,i,i,i,i,·,-9,0.0076,0.0063,?,0.0061,0.013*,0.0097
O=C(NNC(=O)c1cc(-c2ccccc2)nn1-c1ccccc1)c1ccccc1,i,i,i,i,29*,4,0.0059,0.1*,0.067*,0.067*,0.076*,0.063*
CCOC(=O)c1sc2nc(Cc3ccc(Cl)cc3)[nH]c(=S)c2c1C,46*,i,i,i,79*,75*,0.025*,0.12*,0.038*,0.052*,0.076*,0.026*
CC(=O)Cn1cnc2scc(-c3ccc(C)c(C)c3)c2c1=O,i,i,i,i,·,-7,·,·,·,·,·,·
COc1ccc2[nH]c3c(NCCN4CCCCC4)ncnc3c2c1,i,i,i,i,-5.2*,-1,0.0068,0.0046,0.028,0.0073,0.019,0.011
O=C1c2ccccc2NC(c2ccccc2)N1Cc1ccccc1 (stereo not given),i,i,i,i,·,-11,·,·,·,·,·,·
Cc1noc(C)c1S(=O)(=O)N1CCC(C(=O)N2CCN(c3ccc(F)cc3)CC2)CC1,i,i,·,i,-4.9*,-2,0.0056,?,0.026*,0.007,?,0.011
O=C(Cc1csc(Nc2nc(=S)[nH]c3ccccc23)n1)NCCCN1CCN(c2ccccc2F)CC1,i,i,i,i,20*,-15,0.014*,0.051*,0.041*,0.039*,0.062*,0.016*
O=[N+]([O-])c1ccc(/C=N/Nc2nc(N3CCCC3)nc(N3CCCC3)n2)o1,i,i,i,i,6.1*,-12,0.0053,0.0044,0.029,0.0078,0.018,0.011
O=C(c1ccc(F)cc1)N1CCN(c2ccc([N+](=O)[O-])cc2-n2cccc2)CC1,i,i,i,i,-3.7*,-10,0.0093,0.005,0.036,0.0069,0.019,0.011
COc1ccc(NC(=S)NNC(=O)c2ccccc2OC(F)F)cc1,i,i,i,i,0.04,-9,·,·,·,·,·,·
CCNC(=S)NN=C1CCC(C(C)(C)C)CC1 (stereo not given),i,i,i,i,3.3*,-2,0.0069,0.0066*,0.028,0.0092*,0.02,0.011
O=C(/C=C/c1ccccc1)NC(NC(=S)Nc1cccc(Cl)c1)C(Cl)(Cl)Cl (stereo not given),i,i,i,i,·,-12,·,·,·,·,·,·
CCN(CC)C(=O)C1CC(=O)N(c2ccc(OC)cc2)C1c1ccc(OC)cc1 (stereo not given),i,i,i,i,-4.1*,-9,0.0062,0.0057*,0.028,0.0082,0.019,0.011
Cc1ccc(S(=O)(=O)N2CCOCC2)cc1NC(=O)COC(=O)COc1cccc2c1OC(C)(C)C2,i,i,i,i,·,-10,·,·,·,·,·,·
CCOC(=O)c1ccc2c(c1)[nH]c(=S)n2CC,i,i,i,i,4*,-4,0.0057,0.019*,0.033,0.013*,?,0.016*
CC(C)(C)OC(=O)C[C@H]1C/C=C\C[C@@H](CC(=O)N(CCO)Cc2ccccc2)C(=O)NC[C@@H](c2ccccc2)OC1=O,·,·,i,·,·,·,·,·,·,·,·,·
CC(C)n1c(=S)[nH]c2scc(-c3cccs3)c2c1=O,85*,i,i,i,110*,42*,0.023*,0.092*,0.088*,0.09*,0.093*,0.085*
Cc1ccc(O)c(C(=O)CC(=O)c2ccccc2Cl)c1,13*,i,i,i,·,45*,?,0.064*,0.03,0.038*,0.055*,0.012*
COc1ccc(CCN(C)C(=S)NC(=O)c2ccc(F)cc2Cl)cc1OC,i,i,i,i,9.8*,-8,0.015*,0.036*,0.028,0.017*,0.033*,0.01*
Cc1snnc1C(=O)NC(=S)Nc1ccccc1,9*,i,i,i,52*,11*,0.026*,0.089*,?,0.047*,0.064*,0.014*
O=C(CN1CCN(CC(=O)Nc2ccc3c(c2)OC2(CCCCC2)O3)CC1)Nc1cccc(F)c1,·,·,i,·,·,·,·,·,·,·,·,·
Brc1csc(C=Nc2ccc3c(c2)OCCOCCOCCOCCO3)c1,i,i,i,i,-0.27,1,·,·,·,·,·,·
Oc1c(C(c2cccs2)N2CCN(c3ccccc3)CC2)ccc2cccnc12 (stereo not given),·,·,·,·,0.093,·,·,·,·,·,·,·
Cc1ccc2c(Cl)cc(Cl)c(OCC(=O)N(C(C)C)C(C)C)c2n1,i,i,i,i,4*,-7,0.016,0.014*,0.028,0.011*,0.019,0.012
